The test system of data set [1] is U373 MG. As to the kind of experiment: (§1) Cytotoxicity against U-373 MG glioblastomas using MTT colorimetric assay; NE is no effect at 1x 10 E-5. Type of data set: functional, cell-based, Homo sapiens. To be noted: u-373mg atcc. In short, it runs like this:
(§2)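 Human tumour lines from ATCC were grown at 37 °C in sealed dishes in MEM with 5% FCS. Cells were seeded at 40000 cells/mL in 96-well plates and left 24 h to plate. Each drug was then tested at six concentrations from 10^-5 to 10^-9 M. Growth was read by colorimetric MTT assay.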

The test system of data set [2] is A 172. In words: (§3) Cytotoxicity against A-172 glioblastomas using MTT colorimetric assay; NE is no effect at 1x 10 E-5. The format is functional, cell-based, Homo sapiens. The essentials:
as §2
(Formazan colour is commonly taken as a measure of viable cells.)

In data set [3] the test system is LoVo. In words: (§4) Cytotoxicity against LoVo colon cell line using MTT colorimetric assay; NE is no effect at 1x 10 E-5. Type of data set: functional, cell-based, Homo sapiens. In short, it runs like this: as §2
Data set [4] deals with T-24. In words: (§5) Cytotoxicity against T24 bladder cell lines using MTT colorimetric assay; NE is no effect at 1x 10 E-5. The format is functional, cell-based, Homo sapiens. In short, it runs like this: as §2
Data set [5] deals with HCT-15. As to the kind of experiment: (§6) Cytotoxicity against HCT-15 colon cell line using MTT colorimetric assay; NE is no effect at 1x 10 E-5. The format is functional, cell-based, Homo sapiens. In short, it runs like this: as §2
For data set [6], the system named is MCF7. As to the kind of experiment: (§7) Cytotoxicity against Breast cancer cell line MCF-7 using MTT colorimetric assay; NE is no effect at 1x 10 E-5. The format is functional, cell-based, Homo sapiens. The essentials:
as §2

Data set [7] has as its system A-427. As to the kind of experiment: (§8) Cytotoxicity against A-427 nonsmall lung cell line using MTT colorimetric assay; NE is no effect at 1x 10 E-5. Type of data set: functional, cell-based, Homo sapiens. In short, it runs like this:
as §2

Data set [8] concerns U-87 MG. In words: (§9) Cytotoxicity against U-87 MG glioblastomas using MTT colorimetric assay; NE is no effect at 1x 10 E-5. The format is functional, cell-based, Homo sapiens. To be noted: u-87mg atcc. In short, it runs like this:
as §2

The nature of data set [9]: Evaluated in vivo for maximum tolerated dose and found to be nontoxic. The format is ADME, organism-based.
Data set [10] concerns PC-3. In words: (§10) Cytotoxicity against prostate cell line PC-3 using MTT colorimetric assay; NE is no effect at 1x 10 E-5. The format is functional, cell-based, Homo sapiens. In short, it runs like this:
as §2

Data set [11] deals with J82. As to the kind of experiment: (§11) Cytotoxicity against J82 bladder cell lines using MTT colorimetric assay; NE is no effect at 1x 10 E-5. Type of data set: functional, cell-based, Homo sapiens. The essentials: as §2
Data set [12] deals with A549. As to the kind of experiment: (§12) Cytotoxicity against A549 nonsmall lung cell line using MTT colorimetric assay; NE is no effect at 1x 10 E-5. Type of data set: functional, cell-based, Homo sapiens. The essentials: as §2
For data set [13], the system named is T47D. In words: (§13) Cytotoxicity against Breast cancer cell line T-47D using MTT colorimetric assay; NE is no effect at 1x 10 E-5. Type of data set: functional, cell-based, Homo sapiens. In short, it runs like this:
as §2

For data set [14], the system named is A549. As to the kind of experiment: Cytotoxicity against A549 nonsmall lung cell line using MTT colorimetric assay. Type of data set: functional, cell-based. To be noted: Homo sapiens. The essentials: as §2
For data set [15], the system named is T-24. As to the kind of experiment: Cytotoxicity against T24 bladder cell lines using MTT colorimetric assay. Type of data set: functional, cell-based. To be noted: Homo sapiens. The essentials:
as §2

The test system of data set [16] is A-427. As to the kind of experiment: Cytotoxicity against A-427 nonsmall lung cell line using MTT colorimetric assay. To be noted: Homo sapiens. Type of data set: functional, cell-based. In short, it runs like this: as §2
In data set [17] the test system is U-87 MG. As to the kind of experiment: Cytotoxicity against U-87 MG glioblastomas using MTT colorimetric assay. Type of data set: functional, cell-based, U-87MG ATCC. To be noted: Homo sapiens. In short, it runs like this:
as §2

Data set [18] has as its system HCT-15. In words: Cytotoxicity against HCT-15 colon cell line using MTT colorimetric assay. The format is functional, cell-based. To be noted: Homo sapiens. In short, it runs like this:
as §2

Data set [19] relates to PC-3. In words: Cytotoxicity against prostate cell line PC-3 using MTT colorimetric assay. Conditions: Homo sapiens. The format is functional, cell-based. The essentials: as §2
In data set [20] the test system is A 172. As to the kind of experiment: Cytotoxicity against A-172 glioblastomas using MTT colorimetric assay. Type of data set: functional, cell-based. To be noted: Homo sapiens. The essentials:
as §2

Data set [21] concerns LoVo. In words: Cytotoxicity measured on LoVo colon cell line using MTT colorimetric assay. The format is functional, cell-based. To be noted: Homo sapiens. The essentials:
as §2

Data set [22] concerns J82. In words: Cytotoxicity against J82 bladder cell lines using MTT colorimetric assay. The format is functional, cell-based. Conditions: Homo sapiens. The essentials: as §2
Data set [23] has as its system U373 MG. In words: Cytotoxicity against U-373 MG glioblastomas using MTT colorimetric assay. Conditions: Homo sapiens. Type of data set: functional, cell-based, U-373MG ATCC. In short, it runs like this: as §2
The test system of data set [24] is MCF7. As to the kind of experiment: Cytotoxicity against Breast cancer cell line MCF-7 using MTT colorimetric assay. Type of data set: functional, cell-based. To be noted: Homo sapiens. In short, it runs like this:
as §2

Data set [25] deals with T47D. As to the kind of experiment: Cytotoxicity against Breast cancer cell line T-47D using MTT colorimetric assay at 1x 10 E-5. The format is functional, cell-based. To be noted: Homo sapiens. In short, it runs like this:
as §2

Data set [26] deals with T47D. As to the kind of experiment: Cytotoxicity against Breast cancer cell line T-47D using MTT colorimetric assay. The format is functional, cell-based. To be noted: Homo sapiens. The essentials: as §2
Data set [27] has as its system MCF7. In words: Cytotoxicity against Breast cancer cell line MCF-7 using MTT colorimetric assay at 1x 10 E-5. The format is functional, cell-based. To be noted: Homo sapiens. The essentials:
as §2

Data set [28] has as its system A-427. The description is as §8. Conditions: Homo sapiens. Type of data set: functional, cell-based. The essentials: as §2
Data set [29] deals with J82. The data set is described as §11. The format is functional, cell-based. Conditions: Homo sapiens. The essentials:
as §2

For data set [30], the system named is U-87 MG. The data set is described as §9. The format is functional, cell-based. To be noted: Homo sapiens; U-87MG ATCC. In short, it runs like this:
as §2

The subject of data set [31] is U373 MG. The description is as §1. To be noted: Homo sapiens; U-373MG ATCC. Type of data set: functional, cell-based. The essentials:
as §2

Data set [32] relates to MCF7. Described as §7. Type of data set: functional, cell-based. Conditions: Homo sapiens. In short, it runs like this: as §2
The subject of data set [33] is T-24. The data set is described as §5. The format is functional, cell-based. Conditions: Homo sapiens. The essentials:
as §2

In data set [34] the test system is PC-3. The data set is described as §10. The format is functional, cell-based. Conditions: Homo sapiens. In short, it runs like this:
as §2

For data set [35], the system named is A 172. The description is as §3. Type of data set: functional, cell-based. To be noted: Homo sapiens. In short, it runs like this: as §2
Data set [36] has as its system LoVo. The data set is described as §4. Type of data set: functional, cell-based. Conditions: Homo sapiens. In short, it runs like this:
as §2

Data set [37] relates to HCT-15. Described as §6. The format is functional, cell-based. To be noted: Homo sapiens. In short, it runs like this: as §2
Data set [38] has as its system A549. Described as §12. The format is functional, cell-based. To be noted: Homo sapiens. The essentials:
as §2

The test system of data set [39] is T47D. The data set is described as §13. Type of data set: functional, cell-based. Conditions: Homo sapiens. The essentials: as §2
Data set [40] has as its system HCT-15. As to the kind of experiment: Cytotoxicity against HCT-15 colon cell line using MTT colorimetric assay at 1x 10 E-5. The format is functional, cell-based. To be noted: Homo sapiens. The essentials: as §2
The subject of data set [41] is HCT-15. As to the kind of experiment: Cytotoxicity against HCT-15 colon cell line using MTT colorimetric assay a; NE is no effect at 1x 10 E-5. The format is functional, cell-based, Homo sapiens. The essentials: as §2
The test system of data set [42] is T47D. In words: Cytotoxicity against Breast cancer cell line T-47D using MTT colorimetric assay at 1x 10 E-5; NE is no effect at 1x 10 E-5. Type of data set: functional, cell-based, Homo sapiens. In short, it runs like this: as §2

We go through six compounds from ChEMBL document CHEMBL1135464, “3-Aryl-2-quinolone derivatives: synthesis and characterization of in vitro and in vivo antitumor effects with emphasis on a new therapeutical target connected with cell migration” (J Med Chem, 2002).

Calls of active or inactive are those of the source. No cut-off for these calls is given here. Where only a bound is given, the exact number is not on record here.

What is called IC50 is the concentration needed to halve the response being measured. As usually defined, the MTD is the largest dose that counted as tolerated. On to `COc1ccc(-c2cc3c(OC)cc(OC)cc3n(CCCN(C)C)c2=O)cc1`, for which the IC50 entry with U373 MG [1], in the data set with A 172 [2], in the data set with LoVo [3], in the data set on T-24 [4], with HCT-15 [5] and with MCF7 [6] was “No effect” in each case. For the same compound, the IC50 result in the data set on A-427 [7], with U-87 MG [8], in the data set with PC-3 [10], in the data set with J82 [11], in the data set on A549 [12] and in the data set on T47D [13] was “No effect” throughout. In data set [9], this compound yielded a maximal tolerated dose (MTD) of 160 mg/kg.
On to `COc1ccc(-c2cc3c(OC)ccc(OC)c3nc2O)cc1`, for which the IC50 with A549 [14], in the data set with T-24 [15], in the data set with A-427 [16], in the data set with U-87 MG [17], with HCT-15 [18] and in the data set on PC-3 [19] was over 10 µM throughout. Besides, the half-inhibitory concentration (IC50) in the data set with A 172 [20], in the data set with LoVo [21], in the data set on J82 [22], in the data set on U373 MG [23], with MCF7 [24] and in the data set with T47D [25] was over 10 µM throughout. For the same compound, in [9], the maximum tolerated dose (MTD) came out at 160 mg/kg.
Consider `CCN(CC)C(=O)Cn1c(=O)c(-c2ccc(OC)cc2)cc2c(OC)cc(OC)cc21`, for which the IC50 with A549 [14], in the data set on T-24 [15], in the data set with A-427 [16], in the data set with U-87 MG [17], in the data set with HCT-15 [18] and in the data set with PC-3 [19] was over 10 µM in each case. Further, the IC50 in the data set on T47D [26], with A 172 [20], in the data set with LoVo [21], in the data set with J82 [22], with MCF7 [27] and with U373 MG [23] was over 10 µM in each case. The same compound returned a maximal tolerated dose (MTD) in [9] of 160 mg/kg.
For `COc1ccc(-c2cc3c(OC)cc(OC)cc3nc2S)cc1`, the Cytotoxicity entry in the data set on A-427 [28], in the data set on J82 [29], with U-87 MG [30], with U373 MG [31], with MCF7 [32] and in the data set with T-24 [33] was “inactive” each time. For the same compound, the Cytotoxicity entry in the data set with PC-3 [34], in the data set on A 172 [35], with LoVo [36], in the data set on HCT-15 [37], in the data set with A549 [38] and in the data set with T47D [39] was “inactive” throughout. This compound also showed a maximal tolerated dose (MTD) in [9] of 160 mg/kg.
Turning to `COC(=O)CCn1c(=O)c(-c2ccc(OC)cc2)cc2c(OC)cc(OC)cc21`, the IC50 in the data set on A549 [14], with T-24 [15], with A-427 [16], in the data set with U-87 MG [17], in the data set with PC-3 [19] and with T47D [26] was over 10 µM in each case. Further, the IC50 in the data set on A 172 [20], in the data set with LoVo [21], in the data set on J82 [22], in the data set with HCT-15 [40], with U373 MG [23] and with MCF7 [24] was over 10 µM each time. In data set [9], this compound registered an MTD of 160 mg/kg.
For `COc1ccc(-c2cc3c(OC)cc(OC)cc3n(CCC(=O)O)c2=O)cc1`, the IC50 entry in the data set on U373 MG [1], in the data set with A 172 [2], in the data set on LoVo [3], in the data set with T-24 [4], in the data set on HCT-15 [41] and in the data set on MCF7 [6] was “No effect” each time. The half-maximal inhibitory concentration (IC50) entry with A-427 [7], in the data set on U-87 MG [8], in the data set with PC-3 [10], in the data set with J82 [11], in the data set on T47D [42] and with A549 [12] was “No effect” throughout. The maximal tolerated dose (MTD) in data set [9] turned out to be 160 mg/kg.
